The EternaBench riboswitch data

Tested on: MS2 coat protein
Test: apparent Kd, MS2 coat protein; higher = weaker binding; RNA-MaP array; FMN 200 µM where present
Outline: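 Green signal from SNAP-549-labelled MS2 coat protein was normalised to red-channel RNA signal and to the median Fmax of control clusters. The protein was titrated from 0.7 or 1.5 nM, doubling to 3 µM, without and then with constant ligand, over designs transcribed by stalled E. coli RNA polymerase on Illumina sequencing-chip clusters, in 100 mM Tris-HCl pH 7.5, 80 mM KCl, 4 mM MgCl2, BSA, DTT, yeast tRNA and Tween-20. The apparent Kd is the median of filtered per-cluster binding-curve fits.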

[1] = designed as: ON switch for flavin mononucleotide, no ligand
[2] = ligand present: flavin mononucleotide, designed as: ON switch for flavin mononucleotide
[3] = designed as: OFF switch for flavin mononucleotide, no ligand
[4] = ligand present: flavin mononucleotide, designed as: OFF switch for flavin mononucleotide

Row | Sequence | apparent Kd [1] | apparent Kd [2] | apparent Kd [3] | apparent Kd [4]
1 | UUUAAAGGCACAUGAGGAUCACCCAUGUCCGGUACUAACAGACAGGAUAUGCAAGAUCCACUCAUGCAGAAGGGUCUGGCUUUU | 0.463 µM | 0.0797 µM | – | –
2 | AACAACUCUGUGAGGAUAUGCAAUUGUUGAUCAAGGCAGAAGGCACAUGAGGAUCACCCAUGUUCCUACAAGGG | – | – | 0.0473 µM | 0.11 µM
3 | GCACGGUAUGUAGGAUAUGCAUAGCAUUGCUAUGCAGAAGGACAUGAGGAUCACCCAUGUAUGUAUUCCAUACAAUUCCCGUGC | – | – | 0.00541 µM | 0.00582 µM
4 | UGAAAUCAUGUAGGAUAUGCAUGGCGAAGCUACGCAGAAGGACAUGAGGAUCACCCAUGUUAUAGCUACCCAAUUCGGUGGCAA | – | – | 0.0563 µM | 0.152 µM
5 | CUUUAACUACAAUUACAUGAGGAUCACCCAUGUUUUGGGAUGCAGGAUAUGUGGUAUAUUAAUUAACAGAAGGGCAAUAAUUAA | 0.0407 µM | 0.0389 µM | – | –
6 | UUUUCUUUUGUGAGGAUAUACUUCUUUUUUUUUUUGUAGAAGGCACAUGAGGAUCACCCAUGUUUUCUUUUCUG | – | – | 0.0189 µM | 0.0218 µM
7 | UUCUUUACCUAGGAUAUCUUCGGUACGGUCCGGAGAGAAGGAGGUACAUGAGGAUCACCCAUGUCCCUCUGAAA | – | – | 0.0126 µM | 0.0136 µM
8 | GUCAUCUCAUGAGGAUAUGCUCGGGUUUCCCGAGCAGAAGGCAUGUCAUACAUGAGGAUCACCCAUGUUGACAUUAAGAUUGUA | 0.00478 µM | 0.00504 µM | – | –
9 | GCUGCAUAGGCAGGAUAUGCAAUAAUUUAAAUAAAAUAUAAUAAAUUAACAUGAGGAUCACCCAUGUAGAAGGGCCUGUGCAGU | – | – | 0.0198 µM | 0.0192 µM
10 | GGACAUGUCGUCUACAUGAGGAUCACCCAUGUCGAUAGACAUGAGGAUAUCGAUAAGAAUUGUAUCGAGAAGGCAUGCAGGUCC | 0.0198 µM | 0.0215 µM | – | –
11 | UGAUCGAAAGAUCAUAGAUUCUGCUAGGAUAUGCAGAAGUUUCAAUUUACAUGAGGAUCACCCAUGUAGAAGGAGUAGAGUCUA | – | – | 0.00548 µM | 0.00598 µM
12 | GUCAGCUCGUGAGGAUAUACCACACUGCUUCGGCAGUGUAUUAAGAUCACAUGAGGAUCACCCAUGUAGAAGGCACGAGCUGAU | – | – | 0.00632 µM | 0.0342 µM
13 | GUUAUUAACAAGAAGGCAUACAUGAGGAUCACCCAUGUUCUACAUGGAUAAUGAGGAUAUUGCUAAUACAUGAGGAUCACCCAG | – | – | 0.072 µM | 0.0669 µM
14 | UUUCAGUCAGGAUAUCGUUAAUUUAAUUGUUUGUUUUAGUUCGAGAAGGGACAUGAGGAUCACCCAUGUAAUUU | – | – | 0.0331 µM | 0.0513 µM
15 | CAGUGCUGUCGAGAGGAUAUGCGGUGAUGGACAUGAGGAUCACCCAUGUUAGCGACAGCAUCACGGCAGAAGGCUCUACCCACUG | 0.0294 µM | 0.017 µM | – | –
16 | GCUAGUAUUGCAGGAUAUUGUGAAUAAUUAUUUCAAGAAGGGCAUAACAUGAGGAUCACCCAUGUCUUCCUUUUGAAUACUAGC | – | – | 0.00695 µM | 0.00651 µM
17 | UGUAUGGACAGAGGAUAUACAGAUAGGAUCUACUAUCAAACAUUCCUGACAUGAGGAUCACCCAUGUAGAAGGCUGUCCAUACU | – | – | 0.0211 µM | 0.0792 µM
18 | UUUUUGUGAGGAUAUCAGUAGUAAAAAAAUAAAAUUACUACUGAGAAGGCACAUGAGGAUCACCCAUGUUUUUC | – | – | 0.0382 µM | 0.117 µM
19 | GUUCUUCCUGUGAGGAUAUCCAUGUGUCGGUUUAUGGAGAAGGUACAUGAGGAUCACCCAUGUCACCCGCGUUA | – | – | 0.014 µM | 0.0188 µM
20 | UCAUUUACCACAGGAUAUAUUCAUAUACAGUUGUUUGGCUCUUACAUAUUAAUAGAAGGGUGCAACAUGAGGAUCACCCAUGUA | 0.274 µM | 0.191 µM | – | –
21 | CGGAUCGCAUGAGGAUAUGGUCAGGUUUCCUGACCAGAAGGCAUGUCAUAAGACAUGAGGAUCACCCAUGUAGUUAAGAUCCGA | 0.577 µM | 0.0402 µM | – | –
22 | UGGUGAAGUGUAGGAUAUGGAGGUGGGUUUUGGCCAGAAGGACAUGAGGAUCACCCAUGUGGUAGAGGGUUGGUGGUGGCUCGU | – | – | 0.0239 µM | 0.0214 µM
23 | AGCGAGGUAGGAUAUACAUGAGGAUCACCCAUGUGCUUGCAUGGCGUGGAACAUCGUAGUAGAAGGGCCGCGCC | – | – | 0.0204 µM | 0.0402 µM
24 | GCAGCCGAUGCAGGAUAUCAGCACGUGUAGUGCUGAGAAGGGCACAUGAGGAUCACCCAUGUGAUCAAUUAAUAUCGAUGCUGC | – | – | 0.00656 µM | 0.0143 µM
25 | GCGCGCUAAGGAUAUACAUGAGGAUCACCCAUGUUGCUCUGAUGAGCGGGUGUAAGCUGUAGAAGGUAGAGCAA | – | – | 0.0619 µM | 0.123 µM
26 | UUUUUGUGAGGAUAUCAGUAGUAAAAUAAAUAAAUUACUACUGAGAAGGCACAUGAGGAUCACCCAUGUUCCUU | – | – | 0.014 µM | 0.0303 µM
27 | UUUUAACAUGAGGAUCACCCAUGUGAGGAUAUCGAAAUUUAUAUUAAUAUUAUUUUAUCGAGAAGGCACAUUUU | – | – | 0.0961 µM | 0.124 µM
28 | CGCGGACAAGAGAAGGCCAGACCUCGGAACUUGAGGCACCGCUAGGCAUGGAGGAUAUCUUGACAUGAGGAUCACCCAUGUACA | 0.0863 µM | 0.0181 µM | – | –

Row | Sequence | apparent Kd [1] | apparent Kd [2] | apparent Kd [3] | apparent Kd [4]
29 | AGUAGAUCAGGAUAUACAUAAAUGAUAAUUAUGUACCUAAUACAUGAGGAUCACCCAUGUAGAAGGGAUCUACA | – | – | 0.0149 µM | 0.0179 µM
30 | GUAGCAUACGGAGGAUAUUCAUACCGGAAACGGACAUGAGGAUCACCCAUGUGGCGAAAGCCUUGGAAGAAGGCCGUAUGCUAC | 0.00396 µM | 0.00355 µM | – | –
31 | AAUUAUUAUUGAGGAUAUCGUAUUGAAAUAAUAUGAGAAGGCGGGAUAAACAUGAGGAUCACCCAUGUGAGCCUGAUGCUUGUG | – | – | 0.0166 µM | 0.0163 µM
32 | AAUGCCAAUGAAGGAUAUACAAACAUGAGGAUCACCCAUGUGUCUUUCGUGUAACUGGAAUUCGGGUAGAAGGUCAUUGACAUA | – | – | 0.0345 µM | 0.0269 µM
33 | AAGAAGUCAGGAUAUCCAGCUCGUCACUUGCGUGAUGAGUUGGAGAAGGGACAUGAGGAUCACCCAUGUAAAGG | – | – | 0.202 µM | 0.23 µM
34 | UUUAACUGCUAGAAGGGUGACAUGAGGAUCACCCAUGUGCUAGGCGUGCAUAAGCACCCUUAGCCACAGGAUAUAGUAGUUGAC | 0.112 µM | 0.0645 µM | – | –
35 | UCUUGUGUUGAGGAUAUGCGCCGGCUCGCUGGCGCAGAAGGCGGCACAUGAGGAUCACCCAUGUCAGUUCGCGA | – | – | 0.502 µM | 0.0607 µM
36 | UGAAAUCAUGUAGGAUAUGCAUGGCGAAGCUACGCAGAAGGACAUGAGGAUCACCCAUGUUAUAGCUACUCAGUUCGGUGGCAA | – | – | 0.0385 µM | 0.195 µM
37 | ACAUGCGGAUGAGGAUAUUCAUCCAUGAGGAUAGAAGAAGGCAUACAUGAGGAUCACCCAUGUAUACACAUGAGGAUCCCUUAU | – | – | 0.059 µM | 0.137 µM
38 | AAGUCAGCAGGAUAUGCGAUGUUGGGCUAGGUAGCGUGACCACAUGAGGAUCACCCAUGUAGAAGGGCUGGCUA | – | – | 0.0334 µM | 0.0344 µM
39 | UGUGCAUCAGGAUAUAUGUGGCGACCGUGAGGUCGAAGGUUACAUGAGGAUCACCCAUGUAGAAGGGAUGUACU | – | – | 0.0633 µM | 0.187 µM
40 | UUUUUGUCAGGAUAUACGUAGUAGAACAAUAGUACUACUACGUAGAAGGGACAUGAGGAUCACCCAUGUUCCUC | – | – | 0.0148 µM | 0.0309 µM
41 | CCAAUGUAAGGAUAUGACAAUGGUAUCUUCGGAUACCAUUGUCAGAAGGUACAUGAGGAUCACCCAUGUAUAAA | – | – | 0.0187 µM | 0.0411 µM
42 | AAAGCAACAUGAGGAUCACCCAUGUAGGAUAUCGCUAUUGUAAUCAUGAAACAUGAUUACAAUAGCGAGAAGGACAUAUGCGGG | – | – | 0.0425 µM | 0.0452 µM
43 | UAUGUAUUCGUAGGAUAUCCGUUGAAACCGUGUGGAGAAGGACGAACAUGAGGAUCACCCAUGUAUCAUGGUGUAGACAAUUUU | – | – | 0.0753 µM | 0.288 µM
44 | GGAGCCGGCACCGAGGAUAUUCAUAUUAAAACAUGAGGAUCACCCAUGUAGCUCGAAAGAGCUUGGGAGAAGGCGGAUCGGCUCG | 0.84 µM | 0.0432 µM | – | –
45 | CAAUUGGCACAGAAGGGUGACAUGAGGAUCACCCAUGUAGCGUGGUACUCAGGAGGAACCACGCCACAGGAUAUGUGCGGGCAC | 0.0303 µM | 0.0388 µM | – | –
46 | CCUCCACAUGAGGAUCACCCAUGUCAGGAUAUCGUGUGUGCUUUUUCGGUCUUUCGUGCGAGAAGGGACGUCUG | – | – | 0.0276 µM | 0.0267 µM
47 | UGUCUAUUUGAAGGAUAUCUAAGCAUAAACCAGAGAGAAGGUCAAUUAUACAUGAGGAUCACCCAUGUUGAGAUUAAUGGGUUA | – | – | 0.0271 µM | 0.0403 µM
48 | CUGACGUUUGAAGGAUAUGACAUGUUGAAGCGUAUUGACAGCCCUGCACAUGAGGAUCACCCAUGUCAGAAGGUCAACCGUUGA | – | – | 0.00711 µM | 0.0203 µM
49 | CGUAUGUCAGGAUAUGCGUAUGCCACCCAGGACGGGCGGCAGCAGAAGGGACAUGAGGAUCACCCAUGUUCGGG | – | – | 0.075 µM | 0.0684 µM
50 | ACAUGCAUAGCGAUAUGAUCGAGAGAUCAUGUCGCUUAAAAUAGAAGGACAUGAGGAUCACCCAUGUAGGAUAUGGGAGCAUGA | 0.0258 µM | 0.0117 µM | – | –
51 | AAGAGUGCAGGAUAUACUUGGUAGGGCGGGUGGAUGGUUUGACAUGAGGAUCACCCAUGUAGAAGGGCAGAGAG | – | – | 0.0387 µM | 0.0276 µM
52 | AUAUCACAUGAGGAUCACCCAUGUCAGGAUAUGAUACUAUGUACUUCGGUACAUAGUAUCAGAAGGGAUAUGAA | – | – | 0.0415 µM | 0.0699 µM
53 | AAACAUGUCCGAGGAUAUCUGGAAACAUUUUCAAGAGAAGGCGGACAUGAGGAUCACCCAUGUCUCUCCUCAUCAACUACAAUU | – | – | 0.00831 µM | 0.0581 µM
54 | AUACAUGAGGAUCACCCAUGUUACUGGGUCUAUAUAGAACGUAGAAGGAUGUAUUUAAGAAUAACAUAGGAUAUACUUUAUAGU | – | – | 0.0604 µM | 0.0382 µM
55 | ACAUUGUGAGGAUAUCCGAAGAAGGUCCGGAAGGUUCGGGUGGAGAAGGCACAUGAGGAUCACCCAUGUGUGGG | – | – | 0.0518 µM | 0.137 µM
